Results as given in article PMC3969088 (British Journal of Pharmacology, 2014).
One block for each substance: values may come before it. Where no end group is shown, it is not given here.

Columns and labels:
[1] = biological target: AM1 receptor, CLR G35A (HA-CLR G35A with FLAG-RAMP2) (human) (UniProt Q16602)
[2] = biological target: AM1 receptor, CLR I32A (HA-CLR I32A with FLAG-RAMP2) (human) (UniProt Q16602)
[3] = biological target: AM1 receptor, CLR I52A (HA-CLR I52A with FLAG-RAMP2) (human) (UniProt Q16602)
[4] = biological target: AM1 receptor, CLR L34A (HA-CLR L34A with FLAG-RAMP2) (human) (UniProt Q16602)
[5] = biological target: AM1 receptor, CLR M42A (HA-CLR M42A with FLAG-RAMP2) (human) (UniProt Q16602)
[6] = biological target: AM1 receptor, CLR Q33A (HA-CLR Q33A with FLAG-RAMP2) (human) (UniProt Q16602)
[7] = biological target: AM1 receptor, CLR V36A (HA-CLR V36A with FLAG-RAMP2) (human) (UniProt Q16602)
[8] = biological target: AM2 receptor, CLR G35A (HA-CLR G35A with RAMP3) (human) (UniProt Q16602)
[9] = biological target: AM2 receptor, CLR I32A (HA-CLR I32A with RAMP3) (human) (UniProt Q16602)
[10] = biological target: AM2 receptor, CLR I41A (HA-CLR I41A with RAMP3) (human) (UniProt Q16602)
[11] = biological target: AM2 receptor, CLR I52A (HA-CLR I52A with RAMP3) (human) (UniProt Q16602)
[12] = biological target: AM2 receptor, CLR L34A (HA-CLR L34A with RAMP3) (human) (UniProt Q16602)
[13] = biological target: AM2 receptor, CLR M42A (HA-CLR M42A with RAMP3) (human) (UniProt Q16602)
[14] = biological target: AM2 receptor, CLR Q33A (HA-CLR Q33A with RAMP3) (human) (UniProt Q16602)
[15] = biological target: AM2 receptor, CLR Q45A (HA-CLR Q45A with RAMP3) (human) (UniProt Q16602)
[16] = biological target: AM2 receptor, CLR T37A (HA-CLR T37A with RAMP3) (human) (UniProt Q16602)
[17] = biological target: AM2 receptor, CLR V36A (HA-CLR V36A with RAMP3) (human) (UniProt Q16602)
[18] = biological target: AM2 receptor, wild type (HA-CLR with RAMP3) (human) (UniProt Q16602)
[19] = biological target: CGRP receptor, CLR G35A (HA-CLR G35A with RAMP1) (UniProt Q16602)
[20] = biological target: CGRP receptor, CLR I32A (HA-CLR I32A with RAMP1) (UniProt Q16602)
[21] = biological target: CGRP receptor, CLR I41A (HA-CLR I41A with RAMP1) (UniProt Q16602)
[22] = biological target: CGRP receptor, CLR L34A (HA-CLR L34A with RAMP1) (UniProt Q16602)
[23] = biological target: CGRP receptor, CLR M42A (HA-CLR M42A with RAMP1) (UniProt Q16602)
[24] = biological target: CGRP receptor, CLR Q45A (HA-CLR Q45A with RAMP1) (UniProt Q16602)
[25] = biological target: CGRP receptor, CLR T37A (HA-CLR T37A with RAMP1) (UniProt Q16602)
[26] = biological target: CGRP receptor, wild type (HA-CLR with RAMP1) (UniProt Q16602)
[27] = biological target: AM1 receptor, RAMP2 E101A (HA-CLR with FLAG-RAMP2 E101A) (human) (UniProt Q16602)
[28] = biological target: AM2 receptor, RAMP3 W84A (HA-CLR with RAMP3 W84A) (human) (UniProt Q16602)
[29] = biological target: AM2 receptor, RAMP3 W84F (HA-CLR with RAMP3 W84F) (human) (UniProt Q16602)
[30] = biological target: AM2 receptor, wild type (HA-CLR with RAMP3) (human) (UniProt Q16602); remark: listed apart in the source
[31] = test system: CLR mutants at the AM1 receptor; experiment: specific binding of [125I]-rAM to CLR mutants at the AM1 receptor; set-up: species or system human; conditions: Cos7, 4°C 1 h
Method in brief: (§1)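 Cos7 cells transiently cotransfected (PEI, 1 μg DNA/well total) with HA-tagged human CLR mutants plus FLAG-human RAMP2 (AM1) or untagged human RAMP3 (AM2). Cells incubated in DMEM/0.5% BSA with [125I]-rAM ([…], 30 000 cpm/well) at 4°C for 1 h, washed with ice-cold PBS, NaOH-solubilised and gamma-counted. […] Specific binding normalised to the WT mean.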

[32] = test system: CLR mutants at the AM2 receptor; experiment: specific binding of [125I]-rAM to CLR mutants at the AM2 receptor; set-up: species or system human; conditions: Cos7, 4°C 1 h
Method in brief: as §1

pEC50, cAMP production in Cos7 cells [1]: 7.92 | pEC50, cAMP production in Cos7 cells [2]: 8.24 | pEC50, cAMP production in Cos7 cells [3]: 8.11 | pEC50, cAMP production in Cos7 cells [4]: 7.64 | pEC50, cAMP production in Cos7 cells [5]: 7.86 | pEC50, cAMP production in Cos7 cells [6]: 7.89 | pEC50, cAMP production in Cos7 cells [7]: 7.89 | pEC50, cAMP production in Cos7 cells [8]: 8.78 | pEC50, cAMP production in Cos7 cells [9]: 9.47 | pEC50, cAMP production in Cos7 cells [10]: 8.47 | pEC50, cAMP production in Cos7 cells [11]: 9.12 | pEC50, cAMP production in Cos7 cells [12]: 9.13 | pEC50, cAMP production in Cos7 cells [13]: 8.61 | pEC50, cAMP production in Cos7 cells [14]: 8.56 | pEC50, cAMP production in Cos7 cells [15]: 8.94 | pEC50, cAMP production in Cos7 cells [16]: 7.7 | pEC50, cAMP production in Cos7 cells [17]: 8.62 | pEC50, cAMP production in Cos7 cells; WT control paired with CLR G35A [18]: 9.09 | pEC50, cAMP production in Cos7 cells; WT control paired with CLR I32A [18]: 9.83 | pEC50, cAMP production in Cos7 cells; WT control paired with CLR I41A [18]: 9.32 | pEC50, cAMP production in Cos7 cells; WT control paired with CLR I52A [18]: 9.29 | pEC50, cAMP production in Cos7 cells; WT control paired with CLR L34A [18]: 9.42 | pEC50, cAMP production in Cos7 cells; WT control paired with CLR M42A [18]: 8.82 | pEC50, cAMP production in Cos7 cells; WT control paired with CLR Q33A [18]: 8.59 | pEC50, cAMP production in Cos7 cells; WT control paired with CLR Q45A [18]: 8.95 | pEC50, cAMP production in Cos7 cells; WT control paired with CLR T37A [18]: 9.13 | pEC50, cAMP production in Cos7 cells; WT control paired with CLR V36A [18]: 9.09 | pEC50, cAMP production in Cos7 cells [19]: 8.04 | pEC50, cAMP production in Cos7 cells [20]: 8.52 | pEC50, cAMP production in Cos7 cells [21]: 7.23 | pEC50, cAMP production in Cos7 cells [22]: 8.44 | pEC50, cAMP production in Cos7 cells [23]: 8.27 | pEC50, cAMP production in Cos7 cells [24]: 7.97 | pEC50, cAMP production in Cos7 cells [25]: 7.47 | pEC50, cAMP production in Cos7 cells; WT control paired with CLR G35A [26]: 8.4 | pEC50, cAMP production in Cos7 cells; WT control paired with CLR I32A [26]: 8.42 | pEC50, cAMP production in Cos7 cells; WT control paired with CLR I41A [26]: 8.31 | pEC50, cAMP production in Cos7 cells; WT control paired with CLR L34A [26]: 8.51 | pEC50, cAMP production in Cos7 cells; WT control paired with CLR M42A [26]: 8.33 | pEC50, cAMP production in Cos7 cells; WT control paired with CLR Q45A [26]: 8.65 | pEC50, cAMP production in Cos7 cells; WT control paired with CLR T37A [26]: 8.31 | pEC50, cAMP production in Cos7 cells; WT control paired with CLR V36A [26]: 8.42 | pEC50, cAMP production in Cos7 cells [27]: 7.39 | pEC50, cAMP production in Cos7 cells [28]: 9.02 | pEC50, cAMP production in Cos7 cells [29]: 9.38 | pEC50, cAMP production in Cos7 cells; WT control paired with RAMP3 W84A [30]: 9.62 | pEC50, cAMP production in Cos7 cells; WT control paired with RAMP3 W84F [30]: 9.63
Substance: Human adrenomedullin 2 (AM2-47) (from UniProt Q7Z4H4 101-148) (peptide)

specific binding of [125I]-rAM ([31]; CLR I52A (printed 152A)): retained binding | specific binding of [125I]-rAM ([31]; CLR M42A and Q45A): abolished | specific binding of [125I]-rAM ([31]; CLR T37A and I41A): abolished | specific binding of [125I]-rAM ([32]; CLR M42A and Q45A): retained | specific binding of [125I]-rAM ([32]; CLR T37A and I41A): abolished
Substance: [^125I]-rAM: rat AM (rAM) iodinated using iodobeads, purified by reverse phase HPLC; radioligand (YRQSMNQGSRSTGCRFGTCTMQKLAHQIYQFTDKDKDGMAPRNKISPQGY; ends and bridges not checked; also: 125I label, residue not given here)
